Screening results (PubChem BioAssay)
PREPL inhibitor: inhibits the human prolyl oligopeptidase-like enzyme; 320,000 compounds, 0.68% hits; recombinant PREPL, fluorescence polarization activity-based probe; Q4J6C6; inhibition, % at 5.96 µM; in the data active means inhibition above about 43%;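 further: 0% = enzyme with DMSO and 100% = wells lacking enzyme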
Target sequence (Q4J6C6 whole entry, looked up): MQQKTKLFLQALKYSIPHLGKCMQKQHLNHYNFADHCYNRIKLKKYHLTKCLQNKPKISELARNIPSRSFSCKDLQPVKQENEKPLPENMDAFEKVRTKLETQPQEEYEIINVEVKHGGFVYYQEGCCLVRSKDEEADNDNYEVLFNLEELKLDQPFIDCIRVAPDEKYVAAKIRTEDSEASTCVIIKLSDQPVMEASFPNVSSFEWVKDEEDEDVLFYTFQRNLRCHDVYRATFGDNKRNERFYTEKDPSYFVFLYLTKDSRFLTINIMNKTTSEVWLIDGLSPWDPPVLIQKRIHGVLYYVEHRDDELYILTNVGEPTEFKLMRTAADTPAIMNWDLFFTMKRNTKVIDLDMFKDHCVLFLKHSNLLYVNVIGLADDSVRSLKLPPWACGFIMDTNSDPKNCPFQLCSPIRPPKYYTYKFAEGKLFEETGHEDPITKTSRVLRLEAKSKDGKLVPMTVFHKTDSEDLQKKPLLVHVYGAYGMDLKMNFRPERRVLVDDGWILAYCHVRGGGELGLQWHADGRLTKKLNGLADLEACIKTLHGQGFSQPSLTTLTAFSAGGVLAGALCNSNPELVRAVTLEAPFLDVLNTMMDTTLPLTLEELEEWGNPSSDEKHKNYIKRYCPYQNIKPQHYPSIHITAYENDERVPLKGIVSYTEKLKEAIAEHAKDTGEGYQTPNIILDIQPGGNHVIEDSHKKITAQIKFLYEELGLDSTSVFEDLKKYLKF
T cruzi inh: blocks replication of Trypanosoma cruzi; AID 1885; 300,000 compounds, 1.4% hits; T. cruzi beta-gal in NIH3T3, luminescence, 90 h; inhibition, % (no concentration beside the values);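 active means mean inhibition across valid replicates above about 55%, limit read from the data; inconclusive means mean below that limit but half or more replicates reach it; inactive means mean below it, under half of replicates reach it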;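 further: signal also drops with host cell toxicity which is not excluded here; 0% = plate median of DMSO wells and 100% = zero luminescence signal; higher percent means less beta-gal luminescence so fewer parasites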
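System – NIH/3T3 host cells with β-galactosidase reporter T. cruzi · Doses – single 50 nL compound addition per well in DMSO · Reagent – 5000 T. cruzi trypomastigotes/well · Medium – Low-serum DMEM with 2% FBS · Timing – ≥90 h infection period, 3 h prior cell attachment · Evaluation – parasite load inhibition, % · Technique – GalScreen luminescence, 60 min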
Beta cell apopt: blocks beta cell apoptosis. INS-1E cytokine-induced death, ATP luminescence, 48 h; percent of positive-control rescue, neutral wells zero. protection from apoptosis, % (no concentration beside the values). 300,000 compounds, 0.8% hits;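 active means Every replicate reaches about 75%, or at least half do and their mean reaches it too, limit read from the data; inconclusive means At least half of replicates reach the limit but their mean does not; inactive means Under half of replicates reach the limit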;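 further: 0% = cytokine-treated negative control wells and 100% = positive control rescue; higher means more ATP so stronger rescue from cytokine killing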
CHOP inhibitor: inhibitors of CHOP induction in ER stress response; AID 2732; 220,000 compounds, 3.8% hits; inhibition, % at 10 µM; CHO-K1 CHOP-promoter luciferase, tunicamycin-induced, 15-18 h;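 active means compounds that reduced the stress-induced luciferase reporter signal by more than about 70% of percent inhibition, limit read from the data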;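 further: 0% = tunicamycin plus vehicle and 100% = wells without tunicamycin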
CSC inhib: cancer stem cell inhibition. cancer stem cell-like cells viability, luminescence. inhibition, % at 7.5 µM. 300,000 compounds, 1.1% hits. AID 2717; in the data active means inhibition above about 75%; inconclusive means no clear call, values can overlap the other calls; tested in HMLE shEcad cells
GRIN3A LBD mod: NR3A (human) ligand-binding domain modulation. NR3A LBD differential scanning fluorimetry, Tm shift; 0% = protein alone, 100% = glycine-bound protein. Tm shift relative to glycine control, % at 25 µM. 340,000 compounds, 2.5% hits;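 active means melting temperature shift of at least 10% of the positive control shift, at one fixed dose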
Numbers without * were called inactive; ? = inconclusive; nt = no result given. Shown are actives, neighbours in structure and some others; about 6.7% of the full set was active somewhere.

SMILES	PREPL inhibitor	T cruzi inh	Beta cell apopt	CHOP inhibitor	CSC inhib	GRIN3A LBD mod
COCC(C)NC(=S)Nc1ccccc1[N+](=O)[O-] (configuration not stated)	13	-7	-14	8	2	0
CC(C)c1ccc(C(C(=O)NC2CCCC2)N(C(=O)c2csnn2)C2CC2)cc1 (configuration not stated)	1	16	4	nt	-1	0
CCc1nnc(NC(=O)CCc2ccc(C)o2)s1	-2	-3	-3	75*	-9	7
CNc1ncnc(Sc2ccc(Cl)cc2)c1[N+](=O)[O-]	18	66*	-4	13	18	2
CN(C(=O)c1ccc(F)cc1)c1ccc(OCC(=O)Nc2ccccc2C(=O)O)cc1	6	nt	-3	nt	1	0
COc1cccc(NC(=O)CN(C)C(=O)c2ccc(NC(=O)CC3SC(N4CCCC4)=NC3=O)cc2)c1 (configuration not stated)	nt	nt	nt	nt	nt	11*
CC(C)(C)c1nc2sc3c(c2c(=O)o1)CCCC3	3	-9	-7	79*	-5	0
Cc1c(NC(=O)c2cccnc2Cl)c(=O)n(-c2ccccc2)n1C	-7	4	1	nt	-9	0
Cc1ccc(C)c(OCCC(=O)NNC(=O)c2cc(C)oc2C)c1	-6	nt	-7	nt	nt	0
C/C(=C\C(=O)c1ccccc1)Nc1ccc(N2CCOCC2)cc1	2	64*	6	2	16	3
CC(=O)Nc1ccc(OCC(=O)N2CCC(Cc3ccccc3)CC2)cc1	-6	-3	9	20	56	0
CCN(CC(=O)Nc1ccc(NC(C)=O)cc1)C(=O)CCCOc1ccc(C(C)(C)C)cc1	25	-9	93*	nt	29	-4
COc1ccc(-c2noc(CCCC(=O)O)n2)cc1	4	-4	-1	84*	-6	0
CCN(Cc1ccncc1)C(=O)c1cc(COc2c(F)cccc2F)on1	10	-1	-1	nt	-4	32*
CC1(C)CSC(=NCc2ccccc2)N1C(=O)c1cccc([N+](=O)[O-])c1	-6	1	6	3	-6	6
Cc1cc(C)nc(N2CCCC(C(=O)NCc3cccc(C(F)(F)F)c3)C2)n1 (configuration not stated)	12	-4	1	83*	-4	-1
O=C(N/N=C/c1ccsc1)c1cc(-c2cccs2)nc2ccccc12	-1	-17	8	25	54	12*
CCOC(=O)C(Sc1ncnc2c1sc1nc(N3CCOCC3)c3c(c12)CCCC3)c1ccccc1 (configuration not stated)	nt	nt	nt	2	nt	nt
COC(=O)c1ccc(NC(=O)CSc2nncn2C)cc1	8	-11	-1	-15	1	8
Cc1ccc(NC(=O)CN(C)S(=O)(=O)c2ccc(Cl)s2)c(O)c1	3	nt	-1	nt	-3	2
COc1cc(CC(=O)NCC(C)(C)N2CCOCC2)cc(OC)c1OC	16	2	-6	nt	3	2
CCCCN(CC)CCCNC(=O)C1CCN(c2ncnc3c2sc2cccc(F)c23)CC1	31	70*	0	16	11	-2
CCOc1ccc2ccccc2c1/C=N/NC(=O)CC1(C)OCCCO1	3	-1	0	47	-12	-1
O=C(CC(=O)NC1CCCCC1)N/N=C/c1ccccc1F	-1	4	4	12	-6	nt
COc1cccc(NC(=O)C(=O)NCCC2CCCCN2S(=O)(=O)c2cccs2)c1 (configuration not stated)	-51	13	-3	nt	1	5
SMILES	PREPL inhibitor	T cruzi inh	Beta cell apopt	CHOP inhibitor	CSC inhib	GRIN3A LBD mod
CCN(c1ccccc1)S(=O)(=O)c1ccc(OC)c(NC(=O)c2ccc(=O)[nH]c2)c1	10	nt	-1	nt	-7	1
COc1cccc(/C=C2\SC(=S)N(CC3CCCO3)C2=O)c1 (configuration not stated)	1	6	-31	9	21	7
CCOc1ccc(NC(=O)C(C)C(Cc2ccc(C)cc2)C(=O)O)cc1 (configuration not stated)	1	-11	2	nt	-3	1
O=C(c1ccc(F)cc1)N1CCC(C(=O)N2CCN(S(=O)(=O)c3cccc(Cl)c3)CC2)CC1	9	32	2	nt	-5	0
CO/N=C(\Cn1ncc(NC2CCCCC2)c(Br)c1=O)c1ccc(Cl)cc1	-8	nt	1	84*	44	-1
CN1CCc2c1nc1ccccc1c2N=C1CCCN1Cc1ccccc1	6	16	4	10	-1	-1
COc1ccc(C(=O)N/N=C(\C)c2ccccn2)cc1OC	1	18	98*	nt	91*	0
COCc1cc(C)n(CC(=O)Nc2ccc3c(c2)OCO3)c(=O)c1C#N	10	-18	-4	nt	1	-2
COc1ccc(C(=O)Nc2ccc(NC(=O)c3ccccc3OC)nc2)cc1	-13	3	-6	nt	12	25*
CC(=O)Nc1ccc2c(c1)C(=O)c1cccc(C(=O)O)c1-2	nt	nt	nt	nt	nt	14*
Cc1ccccc1C(=O)Nc1cccc(C(=O)N/N=C/c2cc(Cl)cc([N+](=O)[O-])c2O)c1	29	40	101*	-9	49	5
COc1ccc(CNCc2ccc3ccccc3c2)c(OC)c1	6	27	1	nt	7	-1
Cc1c(Cl)cccc1NCC(=O)NN=C1CCCC1	4	-12	nt	-11	2	0
CN(CC(=O)Nc1cccc(F)c1)C(=O)CCc1nc2cc(S(=O)(=O)N3CCOCC3)ccc2n1C	-8	-1	nt	nt	-16	2
CCCCNc1c(N)n(CCCC)c(=O)[nH]c1=O	13	9	7	0	nt	nt
COc1cc2c(cc1NC(=O)CSc1ccccc1)oc1ccccc12	-16	-10	-2	6	17	35*
O=C(CNC(=O)c1ccco1)NCc1ccc2c(c1)OCO2	10	nt	-7	nt	-6	-2
Cc1cccc(NCC(=O)N/N=C/c2cccc(Br)c2)c1	8	-5	3	84*	8	-20
CCC(C)NC(=O)C1CCN(S(=O)(=O)c2ccc3[nH]c(=O)ccc3c2)CC1 (configuration not stated)	7	-4	4	nt	nt	2
O=C(Nc1ccccc1)SC1CCCCC1	nt	nt	nt	nt	nt	4
Cc1cc(C)c(C(=O)c2ccc(C(=O)N(C(C)C)C(C)C)cc2)c(C)c1	17	20	0	94*	22	-2
CCOC(=O)c1c(NC(=S)NC(=O)c2ccc(Cn3cc(Cl)cn3)o2)sc2c1CCC(C)C2 (configuration not stated)	18	-4	-2	77*	nt	-4
COc1c(-c2ccc(O)c(O)c2)oc2cc(O)cc(O)c2c1=O	0	-17	nt	-28	-8	16*
Cc1ccc(CN2C(=O)/C(=C\c3ccc(C(=O)NCc4cccnc4)cc3)Oc3ccccc32)cc1	-5	-7	99*	57	108*	nt
